Experimental data published in the M2OR odorant receptor database.
Positions count from the first letter of the chain named.

How the values were obtained:
Details in all cases: stereoisomer not certain
[1] = target: T1, OR4S2 (Homo sapiens) (UniProt Q8NH73)
T1 sequence (whole entry): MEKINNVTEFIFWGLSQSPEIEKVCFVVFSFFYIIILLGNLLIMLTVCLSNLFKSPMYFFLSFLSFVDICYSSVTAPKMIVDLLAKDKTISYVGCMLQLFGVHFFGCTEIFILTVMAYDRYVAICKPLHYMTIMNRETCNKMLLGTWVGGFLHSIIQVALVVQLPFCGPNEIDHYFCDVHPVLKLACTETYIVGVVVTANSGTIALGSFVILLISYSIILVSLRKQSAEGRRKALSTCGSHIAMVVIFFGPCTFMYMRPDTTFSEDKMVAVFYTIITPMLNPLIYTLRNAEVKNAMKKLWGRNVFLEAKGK
Summary of the method: (§1)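 Each entry records the cell line, G-protein, co-transfected protein and tags used. Methods varied with the source, often transient luciferase assays in mammalian cell lines. A receptor–molecule pair is called responsive (active) if the original authors judged its signal statistically different from baseline and non-responsive (inactive) otherwise.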

[2] = target: T2, OR4X1 (Homo sapiens) (UniProt Q8NH49)
T2 sequence (whole entry): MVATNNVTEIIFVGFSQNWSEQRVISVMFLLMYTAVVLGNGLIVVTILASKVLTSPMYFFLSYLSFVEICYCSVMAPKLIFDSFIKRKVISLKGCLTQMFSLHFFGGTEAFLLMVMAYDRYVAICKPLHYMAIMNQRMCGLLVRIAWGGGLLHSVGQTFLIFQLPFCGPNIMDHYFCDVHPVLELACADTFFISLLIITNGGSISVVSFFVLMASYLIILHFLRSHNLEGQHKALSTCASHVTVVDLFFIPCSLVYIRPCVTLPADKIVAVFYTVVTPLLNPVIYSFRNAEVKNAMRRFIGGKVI
Summary of the method: as §1

[3] = target: T3, OR4X2 (Homo sapiens) (UniProt Q8NGF9)
T3 sequence (whole entry): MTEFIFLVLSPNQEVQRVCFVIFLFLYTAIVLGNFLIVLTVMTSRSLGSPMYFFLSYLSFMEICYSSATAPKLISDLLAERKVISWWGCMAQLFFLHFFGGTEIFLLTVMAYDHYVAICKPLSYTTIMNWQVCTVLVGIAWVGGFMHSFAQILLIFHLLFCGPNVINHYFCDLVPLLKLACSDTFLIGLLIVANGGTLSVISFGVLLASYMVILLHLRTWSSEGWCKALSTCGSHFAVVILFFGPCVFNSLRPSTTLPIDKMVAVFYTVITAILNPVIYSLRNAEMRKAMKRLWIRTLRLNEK
Summary of the method: as §1

[4] = target: T4, OR51A2 (Homo sapiens) (UniProt Q8NGJ7)
T4 sequence (whole entry): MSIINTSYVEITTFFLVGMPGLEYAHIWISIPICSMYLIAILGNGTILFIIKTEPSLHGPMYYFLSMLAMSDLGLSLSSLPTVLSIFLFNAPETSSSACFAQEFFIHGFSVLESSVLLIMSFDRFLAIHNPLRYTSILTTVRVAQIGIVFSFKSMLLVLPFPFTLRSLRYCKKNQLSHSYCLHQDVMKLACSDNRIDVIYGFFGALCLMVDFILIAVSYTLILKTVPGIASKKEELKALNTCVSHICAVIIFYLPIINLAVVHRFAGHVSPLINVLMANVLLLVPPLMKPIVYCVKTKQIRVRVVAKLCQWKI
Summary of the method: as §1

[5] = target: T5, OR51A4 (Homo sapiens) (UniProt Q8NGJ6)
T5 sequence (whole entry): T4 sequence (whole entry) with G59E, T94I, S97N, S167N, P227L, E235Q, G267R, M288T, K289N, W311R
Summary of the method: as §1

[6] = target: T6, OR51A7 (Homo sapiens) (UniProt Q8NH64)
T6 sequence (whole entry): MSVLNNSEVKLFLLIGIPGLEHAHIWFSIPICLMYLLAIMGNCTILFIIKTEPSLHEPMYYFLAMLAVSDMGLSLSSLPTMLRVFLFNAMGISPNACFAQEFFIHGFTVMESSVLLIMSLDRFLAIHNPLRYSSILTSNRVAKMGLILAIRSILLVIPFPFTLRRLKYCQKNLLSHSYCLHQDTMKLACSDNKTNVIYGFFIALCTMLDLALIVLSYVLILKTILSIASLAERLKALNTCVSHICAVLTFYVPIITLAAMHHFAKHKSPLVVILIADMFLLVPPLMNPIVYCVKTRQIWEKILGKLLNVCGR
Summary of the method: as §1

[7] = target: T7, OR51B2 (Homo sapiens) (UniProt Q9Y5P1)
T7 sequence (whole entry): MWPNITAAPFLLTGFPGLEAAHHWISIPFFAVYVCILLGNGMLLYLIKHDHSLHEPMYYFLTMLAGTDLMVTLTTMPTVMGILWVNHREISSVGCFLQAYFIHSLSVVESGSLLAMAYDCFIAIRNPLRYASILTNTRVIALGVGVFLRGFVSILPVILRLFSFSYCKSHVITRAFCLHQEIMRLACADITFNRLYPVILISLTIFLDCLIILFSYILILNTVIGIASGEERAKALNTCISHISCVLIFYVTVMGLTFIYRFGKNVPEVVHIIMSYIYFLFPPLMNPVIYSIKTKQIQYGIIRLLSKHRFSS
Summary of the method: as §1

[8] = target: T8, OR51B4 (Homo sapiens) (UniProt Q9Y5P0)
T8 sequence (whole entry): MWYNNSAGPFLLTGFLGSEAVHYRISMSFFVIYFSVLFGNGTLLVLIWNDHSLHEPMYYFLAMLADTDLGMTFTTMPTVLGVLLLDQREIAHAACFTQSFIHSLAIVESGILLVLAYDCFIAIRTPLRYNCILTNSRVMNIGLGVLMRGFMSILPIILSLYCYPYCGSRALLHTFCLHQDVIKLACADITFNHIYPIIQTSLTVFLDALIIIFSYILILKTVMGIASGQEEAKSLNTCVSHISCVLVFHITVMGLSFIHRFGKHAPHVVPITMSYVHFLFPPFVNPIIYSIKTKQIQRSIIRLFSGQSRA
Summary of the method: as §1

[9] = target: T9, OR51B5 (Homo sapiens) (UniProt Q9H339)
T9 sequence (whole entry): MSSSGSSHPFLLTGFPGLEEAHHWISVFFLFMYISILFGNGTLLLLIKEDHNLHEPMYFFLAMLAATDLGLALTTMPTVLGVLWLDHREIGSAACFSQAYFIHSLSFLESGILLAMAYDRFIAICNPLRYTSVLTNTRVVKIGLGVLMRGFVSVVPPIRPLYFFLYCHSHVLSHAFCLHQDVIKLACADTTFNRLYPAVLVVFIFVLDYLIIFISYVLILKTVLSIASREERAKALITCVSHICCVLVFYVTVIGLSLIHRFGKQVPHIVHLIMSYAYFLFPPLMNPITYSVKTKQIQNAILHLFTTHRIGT
Summary of the method: as §1

[10] = target: T10, OR51B6 (Homo sapiens) (UniProt Q9H340)
T10 sequence (whole entry): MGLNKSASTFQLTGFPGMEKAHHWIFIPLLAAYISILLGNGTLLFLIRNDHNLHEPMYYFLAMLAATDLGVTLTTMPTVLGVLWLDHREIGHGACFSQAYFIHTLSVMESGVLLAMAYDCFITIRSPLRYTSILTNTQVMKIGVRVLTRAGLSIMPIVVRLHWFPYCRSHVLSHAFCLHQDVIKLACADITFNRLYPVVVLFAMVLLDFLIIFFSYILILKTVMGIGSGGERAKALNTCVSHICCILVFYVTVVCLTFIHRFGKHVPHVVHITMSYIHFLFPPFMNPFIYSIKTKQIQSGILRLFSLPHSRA
Summary of the method: as §1

[11] = target: T11, OR51D1 (Homo sapiens) (UniProt Q8NGF3)
T11 sequence (whole entry): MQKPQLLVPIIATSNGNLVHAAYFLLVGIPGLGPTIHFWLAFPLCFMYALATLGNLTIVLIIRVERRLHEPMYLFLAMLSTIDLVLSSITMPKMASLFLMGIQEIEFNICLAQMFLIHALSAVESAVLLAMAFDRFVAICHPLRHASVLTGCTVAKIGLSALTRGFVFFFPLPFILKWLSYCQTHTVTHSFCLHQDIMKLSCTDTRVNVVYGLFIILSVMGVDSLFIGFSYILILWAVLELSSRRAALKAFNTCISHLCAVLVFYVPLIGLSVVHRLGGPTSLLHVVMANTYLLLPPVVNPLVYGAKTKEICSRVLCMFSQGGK
Summary of the method: as §1

[12] = target: T12, OR51E1 (Homo sapiens) (UniProt Q8TCB6)
T12 sequence (whole entry): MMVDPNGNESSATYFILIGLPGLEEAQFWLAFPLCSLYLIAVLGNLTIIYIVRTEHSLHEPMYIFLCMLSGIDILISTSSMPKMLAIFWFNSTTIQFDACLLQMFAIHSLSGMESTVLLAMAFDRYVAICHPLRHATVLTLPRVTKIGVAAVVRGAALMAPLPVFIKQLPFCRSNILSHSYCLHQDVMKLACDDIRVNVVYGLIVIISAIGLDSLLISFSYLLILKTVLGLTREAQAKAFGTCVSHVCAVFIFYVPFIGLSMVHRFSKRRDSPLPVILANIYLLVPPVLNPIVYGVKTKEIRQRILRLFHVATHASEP
Summary of the method: as §1

[13] = target: T13, OR51E2 (Homo sapiens) (UniProt Q9H255)
T13 sequence (whole entry): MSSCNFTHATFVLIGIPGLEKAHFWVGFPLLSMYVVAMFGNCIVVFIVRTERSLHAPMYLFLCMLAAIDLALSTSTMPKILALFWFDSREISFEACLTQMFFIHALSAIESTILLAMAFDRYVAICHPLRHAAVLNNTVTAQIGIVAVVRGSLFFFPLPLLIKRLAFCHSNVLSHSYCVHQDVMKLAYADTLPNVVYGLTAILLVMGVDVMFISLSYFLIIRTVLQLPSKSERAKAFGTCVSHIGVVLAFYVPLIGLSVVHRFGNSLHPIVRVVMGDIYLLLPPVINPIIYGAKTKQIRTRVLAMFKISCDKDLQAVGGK
Summary of the method: as §1

[14] = target: T14, OR51F2 (Homo sapiens) (UniProt Q8NH61)
T14 sequence (whole entry): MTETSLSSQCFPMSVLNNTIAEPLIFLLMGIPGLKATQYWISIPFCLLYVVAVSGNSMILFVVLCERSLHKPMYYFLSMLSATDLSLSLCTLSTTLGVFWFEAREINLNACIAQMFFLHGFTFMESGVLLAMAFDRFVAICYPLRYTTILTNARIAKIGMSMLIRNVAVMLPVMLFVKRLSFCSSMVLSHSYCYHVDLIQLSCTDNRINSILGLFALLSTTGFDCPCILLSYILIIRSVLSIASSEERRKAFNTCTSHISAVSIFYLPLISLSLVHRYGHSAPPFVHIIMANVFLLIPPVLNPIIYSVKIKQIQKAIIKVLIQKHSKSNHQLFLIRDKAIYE
Summary of the method: as §1

[15] = target: T15, OR51G1 (Homo sapiens) (UniProt Q8NGK1)
T15 sequence (whole entry): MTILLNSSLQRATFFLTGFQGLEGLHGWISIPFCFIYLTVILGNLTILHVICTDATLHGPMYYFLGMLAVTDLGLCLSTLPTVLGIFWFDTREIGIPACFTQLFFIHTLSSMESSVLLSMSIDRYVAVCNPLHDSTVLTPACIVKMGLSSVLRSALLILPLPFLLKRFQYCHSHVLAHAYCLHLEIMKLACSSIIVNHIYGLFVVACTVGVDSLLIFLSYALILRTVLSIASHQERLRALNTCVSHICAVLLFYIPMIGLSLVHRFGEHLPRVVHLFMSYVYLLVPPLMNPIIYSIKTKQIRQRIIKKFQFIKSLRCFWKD
Summary of the method: as §1

[16] = target: T16, OR51G2 (Homo sapiens) (UniProt Q8NGK0)
T16 sequence (whole entry): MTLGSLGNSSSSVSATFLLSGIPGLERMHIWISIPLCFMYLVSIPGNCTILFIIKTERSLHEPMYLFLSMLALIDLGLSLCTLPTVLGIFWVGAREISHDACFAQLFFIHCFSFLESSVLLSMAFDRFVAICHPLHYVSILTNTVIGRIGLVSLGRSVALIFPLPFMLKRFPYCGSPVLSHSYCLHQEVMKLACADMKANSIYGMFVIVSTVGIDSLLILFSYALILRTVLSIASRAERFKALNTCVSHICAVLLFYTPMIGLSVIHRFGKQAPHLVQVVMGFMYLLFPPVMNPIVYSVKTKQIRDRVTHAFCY
Summary of the method: as §1

[17] = target: T17, OR51I1 (Homo sapiens) (UniProt Q9H343)
T17 sequence (whole entry): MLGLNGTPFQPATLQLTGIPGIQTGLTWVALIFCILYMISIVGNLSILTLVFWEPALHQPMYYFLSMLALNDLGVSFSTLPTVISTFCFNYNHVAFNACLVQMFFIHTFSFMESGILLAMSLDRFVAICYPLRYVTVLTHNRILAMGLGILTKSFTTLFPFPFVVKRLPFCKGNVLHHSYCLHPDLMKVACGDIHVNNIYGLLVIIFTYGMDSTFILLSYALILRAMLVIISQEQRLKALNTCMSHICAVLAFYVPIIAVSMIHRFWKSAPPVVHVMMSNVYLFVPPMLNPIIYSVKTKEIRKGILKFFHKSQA
Summary of the method: as §1

Measured: odorant receptor agonist call

CC1=C(O)C(=O)C(C)O1 (configuration not stated)
inactive: all assays above
